pIC50: −log10 of the molar value. Entries after “also recorded” stand apart in the source; their conditions may differ.
Key:
[1] = test system: human iPSC-derived motor neurons; assay: Axon fragmentation after axotomy in human motor neurons; type: cell-based
Procedure, shortened: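 Human iPSC-derived motor neurons spotted at 10,000 cells/well on poly-D-lysine/laminin in Complete Maintenance Medium + 5 µM DAPT; assay at 14 DIV. Test compound diluted from 10 mM DMSO stock (final DMSO 0.3%), pretreated 2 h before injury. Axons cut manually with micro-surgical blade and examined for fragmentation 16 h post-axotomy.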

mouse DRG neurons [2] = assay: Video time-lapse analysis of individual axonal blebs after rotenone pulse; type: cell-based
Procedure, shortened: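 Mouse DRG cultures given a 3-h pulse of 25 µM rotenone, rinsed, ± 30 µM test compound, then imaged brightfield every 15 min at 20X for 48 h. A blinded observer identified blebs at 3 h, tracked them back to confirm origin from healthy axons, then forward until fragmentation, resolution or end. Data analysed by Kaplan-Meier, with percentages taken at 48 h.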

mouse DRG neurons [3] = assay: NfL release in response to rotenone; type: cell-based; conditions: 25 μM rotenone
Procedure, shortened: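 Culture supernatants from mouse DRG neurons exposed to 25 µM rotenone, either continuously sampled over time or as 1- or 3-h pulses with collection at 48 h. Neurofilament light measured by NF-Light ELISA per the kit instructions.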

[4] = test system: axotomized mouse DRG neurons; assay: Axon degeneration; type: cell-based; conditions: for axonal protection after axotomy: WT mouse DRG, 16 h post-axotomy
Procedure, shortened: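 Mouse DRG from E13.5 C57BL/6J embryos, trypsin/EDTA-dissociated (37°C, 30 min), spotted at 5,000 cells/well on poly-D-lysine/laminin; assay at 6–7 DIV. Test compound diluted from 10 mM DMSO stock (final DMSO 0.3%), pretreated 2 h unless added after injury (e.g. 30 µM at set times). Axons cut manually with micro-surgical blade and scored for fragmentation 16 h post-axotomy.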

mouse DRG axons = assay: Mitochondrial membrane potential by TMRM fluorescence; type: cell-based
Procedure, shortened: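 Mitochondrial membrane potential in mouse DRG axons read live as TMRM fluorescence; cells were then rinsed, fixed in 1% paraformaldehyde and immunostained for βIII-tubulin. Axotomy arm: 10 µM test compound. Rotenone arm: 3-h pulse of 25 µM rotenone, rinsed 3×, 30 µM test compound immediately afterward, imaged 48 h after rotenone onset; n = 4.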

mouse DRG neurons [5] = assay: Rotenone-induced axonal degeneration; type: cell-based
Procedure, shortened: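 Mouse DRG cultures at 6–7 DIV received 25 µM rotenone, either continuously or as 1- or 3-h pulses removed by gentle 3× rinsing. Test compound at 30 µM was given either as 2-h pretreatment or immediately after rotenone removal. Axonal fragmentation scored 48 h after rotenone onset; n = 4.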

[6] = test system: axotomized mouse dorsal root ganglia (DRG) axons; assay: Axonal metabolites; type: cell-based; conditions: axonal lysates after axotomy, dose dependent
Procedure, shortened: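 Mouse E13.5 DRG neurons spotted at 100,000 cells/well; test compound present at graded concentrations; all axons severed around the soma cluster at DIV6. After 4 h, cell bodies removed on ice; axons extracted in 50% MeOH with chloroform partition, then lyophilized. cADPR and NAD+ quantified by online SPE-LC-MS/MS with 2-chloroadenosine internal standard against synthetic standard curves. Reported as ng/100,000 cells; n = 3/condition.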

mouse DRG neurons [7] = assay: Axonal cADPR after 3-h rotenone pulse; type: cell-based; conditions: 3 h 25 μM rotenone, rinse, then 4 h compound
Procedure, shortened: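 Mouse DRG cultures given a 3-h pulse of 25 µM rotenone, rinsed, then test compound added. Axonal metabolites extracted on ice: cell bodies removed, 50% MeOH, chloroform partition, lyophilization. cADPR measured by SPE-LC-MS/MS with 2-chloroadenosine internal standard against synthetic standard curves; reported as ng/100,000 cells.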

CD38 = biological target: T1, CD38 (Homo sapiens, UniProt P28907); assay: Biochemical selectivity panel
T1 sequence (P28907 1-300): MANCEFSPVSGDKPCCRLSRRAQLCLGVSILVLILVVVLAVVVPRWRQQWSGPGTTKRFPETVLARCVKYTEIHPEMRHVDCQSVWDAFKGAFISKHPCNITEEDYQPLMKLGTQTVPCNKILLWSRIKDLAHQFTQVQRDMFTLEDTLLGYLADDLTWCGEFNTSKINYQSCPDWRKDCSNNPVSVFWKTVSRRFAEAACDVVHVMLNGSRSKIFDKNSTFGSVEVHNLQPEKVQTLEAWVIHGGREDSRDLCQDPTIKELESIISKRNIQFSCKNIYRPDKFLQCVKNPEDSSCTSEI

[8] = biological target: T2, constitutively active SAM-TIR protein of human SARM1 (Homo sapiens, UniProt Q6SZW1); assay: SAM-TIR NADase assay; type: biochemical
T2 sequence (Q6SZW1 409-700): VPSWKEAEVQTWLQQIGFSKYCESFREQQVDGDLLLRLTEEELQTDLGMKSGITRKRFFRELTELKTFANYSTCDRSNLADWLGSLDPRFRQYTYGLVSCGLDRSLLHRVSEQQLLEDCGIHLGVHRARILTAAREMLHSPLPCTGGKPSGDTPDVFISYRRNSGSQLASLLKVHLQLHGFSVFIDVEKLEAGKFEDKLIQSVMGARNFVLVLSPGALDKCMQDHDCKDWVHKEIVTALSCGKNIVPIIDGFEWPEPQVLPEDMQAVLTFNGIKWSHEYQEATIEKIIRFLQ

mouse DRG somas = assay: Neuronal cell death after rotenone pulse; type: cell-based; conditions: WT DRG, 25 µM rotenone, 48 h
Procedure, shortened: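 Live mouse DRG cultures exposed to 25 µM rotenone for 48 h, then stained 20 min with 0.25 µM Cytotox Green (dead cells) and 1 µM Cytolight red. Imaged by IncuCyte at 20X, 9 fields/well; bright-field gave total cell counts and green fluorescence gave dead somas.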

[9] = 30 μM added after 3-h pulse of 25 μM rotenone

Ic1cccc2cnccc12 [DSRM-3716, 5-iodoisoquinoline]
protection from fragmentation after axotomy [1]: dose-dependent protection
axonal blebs induced by rotenone that fragmented (transected) (mouse DRG neurons [2]; [9]): 10%
axonal blebs induced by rotenone that remained (mouse DRG neurons [2]; [9]): 30%
NfL release into culture supernatant in response to rotenone (mouse DRG neurons [3]): can be prevented
additional axonal protection in SARM1−/− neurons ([4]; SARM1−/− DRG, 30 µM, axotomy): did not provide benefit beyond the robust protection observed with SARM1 genetic loss of function
axonal protection after axotomy [4]: protected axons
axonal protection, inhibitor added after injury ([4]; added 5 h post-axotomy): robustly protected
TMRM fluorescence (mitochondrial viability) after axotomy (mouse DRG axons; 10 μM, axotomy): preserved TMRM fluorescence; also recorded: maintained viable functional mitochondria
mitochondrial function by TMRM after rotenone pulse (mouse DRG axons; 3-h pulse 25 μM rotenone, 30 μM compound after removal, 48 h): preserved mitochondrial function
protection from rotenone-induced axonal degeneration (pretreatment) (mouse DRG neurons [5]; 25 μM rotenone, 48 h, 30 μM compound): prevented axonal degeneration to the same extent as protection observed in SARM1^−/− neurons; also recorded: robust protection
protection from fragmentation, compound added after rotenone pulse (mouse DRG neurons [5]; 3-h pulse 25 μM rotenone, 30 μM compound immediately after removal, 48 h): protected axons from fragmentation
preservation of NAD+ after axotomy [6]: substantial preservation of NAD^+
axonal levels of cADPR after rotenone pulse (mouse DRG neurons [7]): reduced axonal levels of cADPR
inhibitory activity against CD38 (CD38): no inhibitory activity

Oc1cccc2cnccc12 [compound 3, 5-hydroxyisoquinoline]
pIC50 [8]: 5.59

O=C(c1cc(Cc2n[nH]c(=O)c3ccccc23)ccc1F)N1CCN(C(=O)C2CC2)CC1 [olaparib, reference compound]
axonal protection after axotomy [4]: no protection of injured axons

C=C(C)[C@H]1Cc2c(ccc3c2O[C@@H]2COc4cc(OC)c(OC)cc4[C@@H]2C3=O)O1 [rotenone, reference compound]
blebs transected after rotenone removal (mouse DRG neurons [2]; 3-h pulse 25 μM rotenone, by 18 h): 95%
blebs fragmented after rotenone removal (mouse DRG neurons [2]; 3-h pulse 25 μM rotenone, by 48 h): 100%
axonal degeneration after rotenone pulse (mouse DRG neurons [5]; 25 μM rotenone removed after 1 h, examined at 48 h): ~ 70%
neuronal cell death (dead somas) caused by rotenone (mouse DRG somas): approximately 60%
